Test results as given in PMC4257570 (Basic & Clinical Pharmacology & Toxicology, 2014).
“And” between values parts separate entries of the source, which are not always exact repeats. Identical values can stand only once. Blank lines part the entries; values can stand above or below the compound they belong to.

Key:
[1] = ref unpublished data; cited from earlier work
[2] = cited from earlier work
[3] = no reference given; cited from earlier work
[4] = cited from earlier work; remark: listed apart in the source
[5] = Population pharmacokinetic analysis; assay type: in vivo, human
Outline: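 Oral doses were 2.5–75 mg single and 2.5–60 mg/day multiple; only vortioxetine-alone data from interaction studies were used. Models were two-compartment with lag time and first-order absorption and elimination (one- and three-compartment also tested). Covariates, including CYP genotype-inferred metaboliser status, were added forward then deleted backward. Bootstrap gave 95% CIs.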

[6] = non-compartmental analysis, healthy young subjects

Compound: Cc1cc(C(=O)O)ccc1Sc1ccccc1N1CCNCC1 [Lu AA34443, 3-methyl-4-(2-piperazine-1-yl-phenylsulfanyl)-benzoic acid]
- Crossing of the blood–brain barrier [1]: incapable of crossing the blood–brain barrier

- CL/F of CYP2C19 EMs relative to PMs ([5]; CYP2C19 EM vs PM): 1.4 times
- Oral clearance (CL/F), estimate ([5]; CYP2D6-inferred extensive metabolisers (EM), final model): 34.1 L/h
- Oral clearance (CL/F), estimate ([5]; CYP2D6-inferred intermediate metabolisers (IM), final model): 26.6 L/h
- Oral clearance (CL/F), estimate ([5]; CYP2D6-inferred poor metabolisers (PM), final model): 18.1 L/h
- Oral clearance (CL/F), estimate ([5]; CYP2D6-inferred ultra metabolisers (UM), final model): 52.9 L/h
- CL/F of CYP2D6 extensive metabolisers relative to poor metabolisers ([5]; CYP2D6 EM vs PM): 1.9 times
- Oral clearance (CL/F), population mean ([5]; all healthy subjects, oral dosing, from the base model): 32.7 L/h and 33 L/h
- Absorption rate constant (ka), estimate ([5]; final model): 0.142 h⁻¹
- Interindividual variability (IIV) of CL/F ([5]; final model): 42%
- Interindividual variability (IIV) of V2/F ([5]; final model): 31%
- Interindividual variability (IIV) of ka ([5]; final model): 51%
- Lag-time (ALAG), estimate ([5]; final model): 0.781 h
- Volume of distribution, peripheral comp (V3/F), estimate ([5]; final model): 661 L
- Age on CL/F ([5]; final model, covariate effect): 0.277 L/hr/yr
- Height on V2/F ([5]; final model, covariate effect): 17.4 L/cm
- half-life ([5]; human, plasma, im, Estimated mean t1/2, CYP2D6-inferred metabolic status IM): 73 h
- Vd/F ([5]; human, plasma, oral): 1970 L
- half-life ([5]; human, plasma, oral, Estimated mean t1/2, CYP2D6-inferred metabolic status EM): 60 h
- half-life ([5]; human, plasma, oral, Estimated mean t1/2, CYP2D6-inferred metabolic status PM): 104 h
- half-life ([5]; human, plasma, oral, Estimated mean t1/2, CYP2D6-inferred metabolic status UM): 42 h
- V2/F, population mean ([5]; men, sex as only covariate): 1940 L
- Sum of the central and peripheral volumes of distribution (V2/F + V3/F) ([5]; population mean, oral administration): 2600 L
- Higher exposure in a subject compared with the population mean ([5]; subject vs population mean of 44 years): ≤ 40%
- CL/F, population mean ([5]; women, sex as only covariate): 30 L/h
- V2/F, population mean ([5]; women, sex as only covariate): 1810 L
Compound: Br.Cc1ccc(Sc2ccccc2N2CCNCC2)c(C)c1 [vortioxetine, 1-[2-(2,4-dimethyl-phenylsulfanyl)-phenyl]-piperazine hydrobromide]
- Absolute bioavailability for oral administration [2]: 75%
- Clearance (oral clearance) [2, 6]: 47 L/h
- Elimination half-life [2, 6]: 57 h
- Renal clearance [3]: negligible
- Change of CL/F of vortioxetine when co-administered with bupropion ([4]; bupropion (CYP2D6 inhibitor)): reduced approximately by half
- Increase of vortioxetine exposure with co-administration of bupropion ([4]; bupropion (CYP2D6 inhibitor)): approximately 2 fold
- Decrease of AUC of vortioxetine with co-administration of rifampicin ([4]; rifampicin (broad CYP inducer)): 72%
- Effect of co-administration of omeprazole on vortioxetine steady-state exposure ([4]; single dose of omeprazole (CYP2C19 inhibitor)): no effects
